The results in this text go back to ChEMBL document CHEMBL1134319, “Synthesis and antitumor activity of novel C-7 paclitaxel ethers: discovery of BMS-184476” (J Med Chem, 2001).

Structures are written as SMILES. pIC50: −log10 of the molar value.

One assay relates to HCT-116. Kind of assay: Inhibitory activity against human colon tumor cell sensitive to paclitaxel. It counts as functional, cell-based.
Assay [1] has as its system M109. Kind of assay: In vivo efficacy against Madison Murine lung carcinoma M109 tumors implanted sc and the drug given iv every day x 5 beginning 4 days post implantation. It counts as functional, Mus musculus. The method in brief: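 Murine M109 tumor was implanted subcutaneously, a site distal to drug administration. Dosing was iv daily ×5 starting 4 days after implant. Activity was expressed as gross log cell kill (LCK) of the analogue at its maximum tolerated dose, alongside LCK for paclitaxel at a historically determined efficacious dose. An LCK of 1 is counted as active.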

Assay [2] relates to M109. Kind of assay: In vivo efficacy against Madison Murine lung carcinoma M109 tumors implanted ip and the drug given ip on days 5 and 8 post implantation. The class given is functional, Mus musculus. An outline of the steps:
(§1)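 M109 tumor was implanted ip and drug given ip on days 5 and 8 after implantation. Read-out was %T/C of the analogue at its maximum tolerated dose, reported against %T/C for paclitaxel at a historically determined efficacious dose, which is not its MTD. %T/C above 125% is counted as active.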

Assay [3] is described as follows: Inhibition of tubulin polymerization compared paclitaxel. It counts as functional. The method in brief:
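Tubulin polymerization was followed by optical density. The value is the compound concentration giving a change of 0.01 OD/h, expressed as a ratio to the paclitaxel concentration giving the same change.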

A short description of assay [4]: Ratio of IC50 values of HCT116 MDR resistant cell line to HCT-116 sensitive cell line. The class given is functional. An outline of the steps:
(§2)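 IC50 was measured in the HCT-116/MDR paclitaxel-resistant human colon tumor line and in parental paclitaxel-sensitive HCT-116 cells. The ratio is resistant IC50 divided by sensitive IC50.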

The test system of assay [5] is M109. Kind of assay: In vivo efficacy against Madison Murine lung carcinoma M109 tumors implanted ip and the drug given ip on days 5 and 8 post implantation. It counts as functional, Mus musculus. An outline of the steps:
as §1

Assay [6] in a line: Ratio of IC50 values of HCT116 MDR resistant cell line to HCT-116 sensitive cell line. It counts as functional. An outline of the steps: as §2
For assay [7], the species on record is Mus musculus. Kind of assay: Number of cures/total at optimal dose of 40 units for q2dx5;10 schedule in mice infected with HCT/pk (Colon ca.) cells; 1/8. The class given is functional.
Assay [8] is filed under the species Mus musculus. Kind of assay: Number of cures/total at optimal dose of 30 units for q2dx5;26 schedule in mice infected with L2987 (Lung carcinoma) cells; 0/8. The class given is functional.
The species entered for assay [9] is Mus musculus. Kind of assay: Gross log cell kill activity at optimal dose of 2 units for q2dx5;8 schedule in mice infected with A2780 (ovarian carcinoma) cells. It counts as functional. The method in brief:
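Staged A2780 tumours in mice. Dosing was intravenous, every other day for 5 doses, starting 8 days after implantation. Optimal dose is the one below the excessively toxic dose. Activity is reported as gross log cell kill.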

The species entered for assay [10] is Mus musculus. Kind of assay: Number of cures/total at optimal dose of 2 units for q2dx5;8 schedule in mice infected with A2780 (ovarian carcinoma) cells; 0/8. The class given is functional.
Assay [11] is filed under the species Mus musculus. The experiment in a line: %T/C at optimal dose of 30 units for q2dx5;12 schedule in mice infected with HOC79 (ovarian ca.) cells.
The species named for assay [12] is Mus musculus. Kind of assay: Number of cures/total at optimal dose of 30 units for q2dx5;12 schedule in mice infected with HOC79 (ovarian ca.) cells; 0/8. It counts as functional.
The species entered for assay [13] is Mus musculus. Kind of assay: Gross log cell kill activity at optimal dose of 40 units for q2dx5;10 schedule in mice infected with HCT/pk (Colon ca.) cells. The class given is functional.
The species named for assay [14] is Mus musculus. Kind of assay: Gross log cell kill activity at optimal dose of 30 units for q2dx5;26 schedule in mice infected with L2987 (Lung carcinoma) cells. It counts as functional.

On to `CCCCOC(=O)N[C@@H](c1ccccc1)[C@@H](O)C(=O)OC1C[C@@]2(O)[C@@H](OC(=O)c3ccccc3)C3[C@](C)(C(=O)[C@H](OC(C)=O)C(=C1C)C2(C)C)[C@@H](OCSC)C[C@H]1OC[C@@]31OC(C)=O` (some centres not stated), for which the pIC50 (usually the IC50 on a negative log10 scale, so that one unit is a factor of ten) in the assay with HCT-116 is 8.92. Further, the Efficacy with M109 [1] stood at 0.2; in the assay on M109 [2], 177. Also, in assay [3], the Ratio came out at 0.6.
The compound `CSCO[C@H]1C[C@H]2OC[C@@]2(OC(C)=O)C2[C@H](OC(=O)c3ccccc3)[C@]3(O)CC(OC(=O)[C@H](O)[C@H](C=C(C)C)NC(=O)OC(C)(C)C)C(C)=C([C@@H](OC(C)=O)C(=O)[C@@]21C)C3(C)C` (some centres not stated) showed a pIC50 in the assay with HCT-116 of 9.15. This compound registered an Efficacy in the assay with M109 [2] of 109. Besides, the Ratio is 1.1 in assay [3] and 3.3 in assay [4].
The compound `COCCOCO[C@H]1C[C@H]2OC[C@@]2(OC(C)=O)C2[C@H](OC(=O)c3ccccc3)[C@]3(O)CC(OC(=O)[C@H](O)[C@@H](NC(=O)c4ccccc4)c4ccccc4)C(C)=C([C@@H](OC(C)=O)C(=O)[C@@]21C)C3(C)C` (some centres not stated) showed a pIC50 in the assay on HCT-116 of 9.05. In the assay on M109 [2], this compound returned an Efficacy of 132. In [3], the Ratio is 1.1.
In the assay on M109 [5], `COCO[C@H]1C[C@H]2OC[C@@]2(OC(C)=O)C2[C@H](OC(=O)c3ccccc3)[C@]3(O)CC(OC(=O)[C@H](O)[C@@H](NC(=O)c4ccccc4)c4ccco4)C(C)=C([C@@H](OC(C)=O)C(=O)[C@@]21C)C3(C)C` (some centres not stated) had an Efficacy of 115. The compound further gave a negative-log IC50 (pIC50) in the assay with HCT-116 of 8.68. Besides, the Ratio in assay [3] was 2.3.
`COCO[C@H]1C[C@H]2OC[C@@]2(OC(C)=O)C2[C@H](OC(=O)c3ccccc3)[C@]3(O)CC(OC(=O)[C@H](O)[C@@H](NC(=O)OCc4ccccc4)c4ccccc4)C(C)=C([C@@H](OC(C)=O)C(=O)[C@@]21C)C3(C)C` (some centres not stated) gave a pIC50 in the assay with HCT-116 of 8.85. This compound also showed an Efficacy with M109 [2] of 139. In assay [3], the Ratio was 0.6.
For the compound `CC(=O)O[C@H]1C(=O)[C@@]2(C)C([C@H](OC(=O)c3ccccc3)[C@]3(O)CC(OC(=O)[C@H](O)[C@@H](NC(=O)OC(C)(C)C)c4ccccc4)C(C)=C1C3(C)C)[C@]1(OC(C)=O)CO[C@@H]1C[C@@H]2OCOCCO` (some centres not stated), the pIC50 in the assay with HCT-116 is 8.96. This compound came in with an Efficacy with M109 [2] of 136. Further, the Ratio in assay [3] was 1.6; in assay [4] it was 0.7.
For the compound `CSCO[C@H]1C[C@H]2OC[C@@]2(OC(C)=O)C2[C@H](OC(=O)c3ccccc3)[C@]3(O)CC(OC(=O)[C@H](O)[C@@H](NC(=O)c4ccccc4)c4ccco4)C(C)=C([C@@H](OC(C)=O)C(=O)[C@@]21C)C3(C)C` (some centres not stated), the pIC50 with HCT-116 is 9.22. Also, the figures for the Efficacy in the assay with M109 [1] and in the assay with M109 [2] were 1.1 and 191, respectively. Further, the Ratio in assay [3] came out at 1.
`CO[C@H]1C[C@H]2OC[C@@]2(OC(C)=O)C2[C@H](OC(=O)c3ccccc3)[C@]3(O)CC(OC(=O)[C@H](O)[C@@H](NC(=O)OC(C)(C)C)c4ccco4)C(C)=C([C@@H](OC(C)=O)C(=O)[C@@]21C)C3(C)C` (some centres not stated): the Efficacy in the assay with M109 [5] is on record as 121. The pIC50 in the assay with HCT-116 is 8.89. Moreover, the figures for the Ratio in assay [6] and in assay [3] were 1.7 and 0.4, respectively.
`CSCO[C@H]1C[C@H]2OC[C@@]2(OC(C)=O)C2[C@H](OC(=O)c3ccccc3)[C@]3(O)CC(OC(=O)[C@H](O)[C@@H](NC(=O)OC(C)(C)C)c4ccco4)C(C)=C([C@@H](OC(C)=O)C(=O)[C@@]21C)C3(C)C` (some centres not stated): in the assay with HCT-116, the negative logarithm of the IC50 (pIC50) is 8.77. This compound also showed an Efficacy with M109 [2] of 104. For the same compound, the Ratio in assay [3] came out at 1.6; in assay [4], 1.
For `COCO[C@H]1C[C@H]2OC[C@@]2(OC(C)=O)C2[C@H](OC(=O)c3ccccc3)[C@]3(O)CC(OC(=O)[C@H](O)[C@@H](NC(=O)OC(C)(C)C)c4ccco4)C(C)=C([C@@H](OC(C)=O)C(=O)[C@@]21C)C3(C)C` (some centres not stated) the same measures were 8.89, 118, 0.4 and 5.6.
For `COCO[C@H]1C[C@H]2OC[C@@]2(OC(C)=O)C2[C@H](OC(=O)c3ccccc3)[C@]3(O)CC(OC(=O)[C@H](O)[C@@H](NC(=O)OC(C)(C)C)c4ccccc4)C(C)=C([C@@H](OC(C)=O)C(=O)[C@@]21C)C3(C)C` (some centres not stated) the same measures were 8.96, 118, 0.2 and 2.
With `CC(=O)O[C@H]1C(=O)[C@@]2(C)C([C@H](OC(=O)c3ccccc3)[C@]3(O)CC(OC(=O)[C@H](O)[C@@H](NC(=O)OC(C)(C)C)c4ccco4)C(C)=C1C3(C)C)[C@]1(OC(C)=O)CO[C@@H]1C[C@@H]2OCOCCO` (some centres not stated), the negative-log IC50 (pIC50) in the assay with HCT-116 was 8.77. The Ratio in [3] turned out to be 0.3; in assay [4], 4.1.
Regarding `CCOCO[C@H]1C[C@H]2OC[C@@]2(OC(C)=O)C2[C@H](OC(=O)c3ccccc3)[C@]3(O)CC(OC(=O)[C@H](O)[C@@H](NC(=O)c4ccccc4)c4ccccc4)C(C)=C([C@@H](OC(C)=O)C(=O)[C@@]21C)C3(C)C` (some centres not stated), the negative logarithm of the IC50 (pIC50) in the assay on HCT-116 was 8.66. In the assay with M109 [2], this compound yielded an Efficacy of 132. In addition, the Ratio in assay [3] came to 0.6.
In turn, `CC(=O)O[C@H]1C(=O)[C@@]2(C)C([C@H](OC(=O)c3ccccc3)[C@]3(O)CC(OC(=O)[C@H](O)[C@@H](NC(=O)c4ccccc4)c4ccccc4)C(C)=C1C3(C)C)[C@]1(OC(C)=O)CO[C@@H]1C[C@@H]2OCOCCO` (some centres not stated) showed a pIC50 with HCT-116 of 8.96. The Efficacy in the assay on M109 [1] stood at 0.9; in the assay on M109 [2], 238. Further, the Ratio in assay [3] was 1.
Consider `CC(=O)O[C@H]1C(=O)[C@@]2(C)C([C@H](OC(=O)c3ccccc3)[C@]3(O)CC(OC(=O)[C@H](O)[C@@H](NC(=O)OC(C)C)c4ccco4)C(C)=C1C3(C)C)[C@]1(OC(C)=O)CO[C@@H]1C[C@@H]2OCOCCO` (some centres not stated), for which the pIC50 in the assay with HCT-116 was 9.05. Moreover, the Efficacy in the assay on M109 [2] is 145. Moreover, the Ratio in [3] is 0.3.
Turning to `CSCO[C@H]1C[C@H]2OC[C@@]2(OC(C)=O)C2[C@H](OC(=O)c3ccccc3)[C@]3(O)CC(OC(=O)[C@H](O)[C@@H](NC(=O)OC(C)C)c4ccccc4)C(C)=C([C@@H](OC(C)=O)C(=O)[C@@]21C)C3(C)C` (some centres not stated), in the assay on HCT-116, the negative logarithm of the IC50 (pIC50) was 8.77. In addition, the Efficacy came out at 0.5 in the assay with M109 [1] and 191 in the assay on M109 [2]. Further, in assay [3], the Ratio is 1.6.
On to `CC(=O)O[C@H]1C(=O)[C@@]2(C)[C@H]([C@H](OC(=O)c3ccccc3)[C@]3(O)C[C@H](OC(=O)[C@H](O)[C@@H](NC(=O)c4ccccc4)c4ccccc4)C(C)=C1C3(C)C)[C@]1(OC(C)=O)CO[C@@H]1C[C@@H]2O` [PACLITAXEL], for which the C/T in the assay filed under Mus musculus [7] was determined as 1; in the assay listed under Mus musculus [8], 0; in the assay filed under Mus musculus [10] it was 0; in the assay filed under Mus musculus [12], 0. Also, the LCK is 6.1 in the assay filed under Mus musculus [9], 2.8 in the assay listed under Mus musculus [13] and 1.3 in the assay listed under Mus musculus [14]. The compound further registered a %T/C in the assay listed under Mus musculus [11] of 273%. Besides, the Ratio was found to be 1 in assay [3] and 200 in [4].
Take `COCO[C@H]1C[C@H]2OC[C@@]2(OC(C)=O)C2[C@H](OC(=O)c3ccccc3)[C@]3(O)CC(OC(=O)[C@H](O)[C@@H](NC(=O)c4ccccc4)c4ccccc4)C(C)=C([C@@H](OC(C)=O)C(=O)[C@@]21C)C3(C)C` (some centres not stated): in the assay on HCT-116, the pIC50 was 8.85. In the assay with M109 [2], the Efficacy came out at 192. Moreover, the Ratio in assay [3] is 0.5; in [4], 10.
